Bioassay records: PubChem, several laboratories
In the library only some 4.7% were active in any assay of this set; here they are far more common.
NR3A LBD binder: modulators (binders) of human NR3A ligand-binding domain. Tm shift relative to glycine control, % at 25 µM. NR3A LBD differential scanning fluorimetry, Tm shift; 0% = protein alone, 100% = glycine-bound protein. 2.5% of 340,000 active;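 active = melting temperature shift of at least 10% of the positive control shift, at one fixed dose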
ADAM10 inh: inhibits human ADAM10; O14672; recombinant ADAM10, EDANS/DABCYL FRET peptide cleavage, 3 h; inhibition, % at 7 µM; 0.62% of 370,000 active; AID 720582;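 active = inhibition above a per-campaign cutoff equal to the mean of compounds falling between control-based bounds plus 3 SD, cut at about 20% in these data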
ADAM17 inh: ADAM17 inhibition, QFRET primary screen. P78536. recombinant ADAM17, EDANS/DABCYL FRET peptide cleavage. inhibition, % at 6.95 µM. 0.83% of 370,000 active;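 active = inhibition above the mean of compounds lying between control limits plus 3 SD, set per campaign, cut at about 8.5% in these data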
MT1-MMP act inh: MT1-MMP (human) activation inhibition; P50281; HT1080 RFP-PRO-GFP cells, GFP/RFP ratio fluorescence, overnight; percent of plate control window, DMSO zero; 0.061% of 360,000 active; GFP/RFP ratio change, % at 20 µM;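 active = GFP/RFP ratio change of at least 30% with cell ATP level not reduced by more than half and red fluorescence within 50% of control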
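Read-out: GFP/RFP fluorescence ratio; Test system: RFP-PRO-GFP reporter HT1080 cells; Compound dosing: single-point 20 µM compound, 1% DMSO; Times: overnight compound exposure at 37 °C.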
SKN-1 block: blocks SKN-1 activity in C. elegans; inhibition, % at 21.8 µM; C. elegans VP596 Pgst-4::GFP/RFP ratio, acrylamide-induced, 24 h; 0.49% of 360,000 active;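 active = interference check ratio from 0.5 to 1.5 plus GFP to RFP signal ratio inhibition reaching or exceeding a fixed threshold, cut at about 30% in these data, passing the limit was not always enough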
MPTP inh: blocks calcium-induced mitochondrial swelling; isolated mouse mitochondria, Ca2+ swelling absorbance, 30 min; AID 602449; inhibition, % at 10 µM; 1.4% of 360,000 active;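 active = inhibition of 50% or more, scaled per plate between neutral and stimulator controls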
Rh123 counter: mitochondrial membrane potential, counter-screen. isolated mitochondria, Rhodamine 123 fluorescence. inhibition, % at 10 µM. shares compounds with MPTP inh. AID 624504. 78% of 5,000 active; in the data active = inhibition above about 22%
MPTP abs DR: dose response confirmation of mitochondrial permeability transition pore inhibitors; shares compounds with MPTP inh; isolated mitochondria swelling, absorbance; IC50, µM; 58% of 780 active; in the data active = IC50 below about 20 µM
MPTP cs DR: MPTP inhibitor counter-screen activity, dose response. shares compounds with MPTP inh. isolated mitochondria counterscreen, fluorescence read-out. IC50, µM. 49% of 780 active. AID 651564; in the data active = IC50 below about 80 µM
Hits are given with their value; n = inactive; x = not tested or not shown.

SMILES	NR3A LBD binder	ADAM10 inh	ADAM17 inh	MT1-MMP act inh	SKN-1 block	MPTP inh	others
CNc1snc(C)c1C(=O)OC(C)C(=O)c1ccc(F)cc1 (stereo not drawn)	n	n	n	n	n	n
Cn1nnnc1SCC(=O)Nc1nc(-c2ccc(F)c(F)c2)cs1	n	n	n	n	n	n
COc1ccc(CNCCC(c2ccc(F)cc2)c2ccc(OC)cc2)cc1 (stereo not drawn)	n	n	n	n	n	56	Rh123 counter=n
O=c1c2c3c(sc2nc2n1CCCS2)CCCC3	n	n	n	n	n	n
O=C(/C=C/c1ccc([N+](=O)[O-])cc1)Nc1ncc([N+](=O)[O-])s1	n	n	n	n	n	83	Rh123 counter=63
Brc1ccccc1OCCCCn1cnc2ccccc21	n	n	n	n	n	84.9	Rh123 counter=90.5
O=C(COC(=O)CCc1ccccc1)NC(c1ccccc1)c1ccccc1	n	n	n	n	n	n
Cc1ccc(C23CC4CC(CC(NC(=O)N5CCN(C)CC5)(C4)C2)C3)cc1	n	n	n	n	n	71	Rh123 counter=n;MPTP abs DR=16;MPTP cs DR=n
CCOc1ccc(NC(=O)CSc2nnc(Cn3cnc([N+](=O)[O-])n3)n2CC)cc1	n	n	n	n	n	n
O=C(NCCNC(=O)c1cc(OCC(F)(F)F)ccc1OCC(F)(F)F)Nc1ccc(OC(F)(F)F)cc1	n	n	n	n	n	80	Rh123 counter=84
